Assay results from ChEMBL document CHEMBL1142770, “Structure-activity relationships of 1,3,5-triazine-2,4,6-triones as human gonadotropin-releasing hormone receptor antagonists” (Bioorg Med Chem Lett, 2005).

Tested on: not listed separately
Test: Intrinsic clearance in human liver microsomes(HLM) for metabolic stability
Format: ADME, Microsome
Details: read-out: CI
Compound `COc1cccc(-n2c(=O)n(Cc3c(F)cccc3Br)c(=O)n(C[C@H](N)c3ccccc3)c2=O)c1F` has a CLint scaled of 158 mL/min/kg.
Work on `COc1cccc(-n2c(=O)n(Cc3ccccc3C#N)c(=O)n(C[C@H](N)c3ccccc3)c2=O)c1F` yielded a CLint scaled of 249 mL/min/kg.
In the case of `COc1cccc(-n2c(=O)n(Cc3ccccc3OC(F)(F)F)c(=O)n(C[C@H](N)c3ccccc3)c2=O)c1F`, the CLint scaled is reported as 146 mL/min/kg.

Target: T1, Gonadotropin-releasing hormone receptor (Homo sapiens, UniProt P30968)
T1 sequence (P30968 whole entry): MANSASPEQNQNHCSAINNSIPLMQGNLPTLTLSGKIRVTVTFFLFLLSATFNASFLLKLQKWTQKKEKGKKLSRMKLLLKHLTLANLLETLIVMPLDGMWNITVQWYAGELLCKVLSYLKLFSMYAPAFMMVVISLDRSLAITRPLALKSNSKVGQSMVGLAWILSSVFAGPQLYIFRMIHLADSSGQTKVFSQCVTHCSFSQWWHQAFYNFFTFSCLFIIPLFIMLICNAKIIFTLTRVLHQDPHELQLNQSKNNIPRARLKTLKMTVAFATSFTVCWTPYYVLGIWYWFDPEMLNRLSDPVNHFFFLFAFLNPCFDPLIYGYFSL
Test: In vitro ability to inhibit des-Gly[125I-Tyr, DLeu, NMeLeu,Pro-NEt]-GnRH radioligand binding to the cloned human GnRH receptor stably expressed in HEK293 cells
Format: cell-based
Details: not given
How it was run: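 A standard antagonist on each plate controlled for plate-to-plate variation. Key compounds were run in three to eight independent experiments.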
`COc1cccc(-n2c(=O)n(CC[C@H](N)CC(C)C)c(=O)n(Cc3c(F)cccc3F)c2=O)c1F` showed a Ki of 1500 nM.
Work on `COc1cccc(-n2c(=O)n(CC[C@H](N)c3ccccc3)c(=O)n(Cc3c(F)cccc3F)c2=O)c1F` yielded a Ki of 24 nM.
For `COc1cccc(-n2c(=O)n(CC3CCCCC3)c(=O)n(C[C@H](N)c3ccccc3)c2=O)c1F`, the Ki was > 10000 nM.
Work on `COc1cccc(-n2c(=O)n(Cc3ccccc3Cl)c(=O)n(C[C@H](N)c3ccccc3)c2=O)c1F` yielded a Ki of 20 nM.
Compound `COc1cccc(-n2c(=O)n(Cc3c(F)cccc3F)c(=O)n(CC(N)c3ccccc3F)c2=O)c1` (centres undefined) has a Ki of 120 nM.
For `COc1cccc(-n2c(=O)n(Cc3c(F)cccc3C(F)(F)F)c(=O)n(C[C@H](N)c3ccccc3)c2=O)c1F`, the Ki was 3 nM.
In the case of `COc1cccc(-n2c(=O)n(Cc3cccnc3Cl)c(=O)n(C[C@H](N)c3ccccc3)c2=O)c1F`, the Ki is reported as 66 nM.
`COc1cccc(-n2c(=O)n(Cc3c(F)cccc3F)c(=O)n(CC(N)CC(C)C)c2=O)c1F` (centres undefined) showed a Ki of 620 nM.
`COc1cccc(-n2c(=O)n(CCC(N)c3ccccc3C)c(=O)n(Cc3c(F)cccc3F)c2=O)c1` (centres undefined) gave a Ki of 75 nM.
`COc1cccc(-n2c(=O)n(Cc3ccccc3F)c(=O)n(C[C@H](N)c3ccccc3)c2=O)c1F` gave a Ki of 11 nM.
For `COc1cccc(-n2c(=O)n(Cc3c(F)cccc3Cl)c(=O)n(C[C@H](N)c3ccccc3)c2=O)c1F`, the Ki was 5 nM.
With `COc1cccc(-n2c(=O)n(C[C@H](N)c3ccccc3)c(=O)n(C(C)c3c(F)cccc3F)c2=O)c1F` (some centres undefined) the Ki was 630 nM.
`COc1cccc(-n2c(=O)n(CCC(N)c3cccc(F)c3)c(=O)n(Cc3c(F)cccc3F)c2=O)c1` (centres undefined) showed a Ki of 66 nM.
Compound `COc1cccc(-n2c(=O)n(Cc3c(F)cccc3F)c(=O)n(C[C@H](N)c3ccccc3)c2=O)c1F` has a Ki of 9 nM.
`COc1cccc(-n2c(=O)n(Cc3c(F)cccc3F)c(=O)n(CC(CN)c3ccccc3)c2=O)c1` (centres undefined) gave a Ki of 28 nM.
Work on `COc1cccc(-n2c(=O)n(Cc3c(Cl)cccc3C#N)c(=O)n(C[C@H](N)c3ccccc3)c2=O)c1F` yielded a Ki of 73 nM.
Work on `COc1cccc(-n2c(=O)n(Cc3c(F)cccc3F)c(=O)n(CC(N)c3ccccc3F)c2=O)c1F` (centres undefined) yielded a Ki of 20 nM.
For `COc1cccc(-n2c(=O)n(CCC(N)c3ccc(F)cc3)c(=O)n(Cc3c(F)cccc3F)c2=O)c1` (centres undefined), the Ki was 83 nM.
Compound `COc1cccc(-n2c(=O)n(CCC(N)c3cccnc3)c(=O)n(Cc3c(F)cccc3F)c2=O)c1` (centres undefined) has a Ki of 580 nM.
With `COc1cccc(-n2c(=O)n(CCC(N)c3ccccc3)c(=O)n(Cc3c(F)cccc3F)c2=O)c1` (centres undefined) the Ki was 70 nM.
`COc1cccc(-n2c(=O)n(Cc3ccccc3C)c(=O)n(C[C@H](N)c3ccccc3)c2=O)c1F` showed a Ki of 29 nM.
In the case of `COc1ccccc1Cn1c(=O)n(C[C@H](N)c2ccccc2)c(=O)n(-c2cccc(OC)c2F)c1=O`, the Ki is reported as 120 nM.
In the case of `COc1cccc(-n2c(=O)n(CCC(N)c3cccs3)c(=O)n(Cc3c(F)cccc3F)c2=O)c1` (centres undefined), the Ki is reported as 27 nM.
`COc1cccc(-n2c(=O)n(CCC(N)c3ccccc3F)c(=O)n(Cc3c(F)cccc3F)c2=O)c1` (centres undefined) showed a Ki of 800 nM.
`COc1cccc(-n2c(=O)n(Cc3c(Cl)cccc3Cl)c(=O)n(C[C@H](N)c3ccccc3)c2=O)c1F` gave a Ki of 36 nM.
`COc1cccc(-n2c(=O)n(CCC(N)c3ccccc3Cl)c(=O)n(Cc3c(F)cccc3F)c2=O)c1` (centres undefined) showed a Ki of 180 nM.
